Test results reported in ChEMBL document CHEMBL3997782, “Methoxylated 2'-hydroxychalcones as antiparasitic hit compounds” (Eur J Med Chem, 2017).

Columns and labels:
[1] = system: Leishmania infantum; test: Anti-parasitic activity against Leishmania infantum amastigotes infected in human THP1 cells at 50 uM after 5 days by Giemsa staining based assay relative to control; type: functional, cell-based; details: THP-1, 120 h
Outline: (§1)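 Intracellular L. infantum amastigotes in host cells, imaged by high-content automated imaging. Host cell number, infected cells and parasites per infected cell were counted. Infection Ratio = infected cells / total cells.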

[2] = system: Trypanosoma brucei brucei; test: Anti-parasitic activity against bloodstream form of Trypanosoma brucei brucei Lister 427 after 72 hrs by resazurin-based assay; type: functional; details: Lister 427, 72 h
Outline: (§2)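 Bloodstream-form T. brucei, modified resazurin-based viability assay. EC50 is the arithmetic mean of at least two independent determinations, each run in triplicate.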

[3] = biological target: hERG (KCNH2) (Homo sapiens, UniProt Q12809); test: Inhibition of human ERG at 10 uM by Tracer Red dye based fluorescence polarization assay relative to control; details: probe Tracer Red dye
[4] = biological target: T1, CYP1A2 (Homo sapiens, UniProt P05177); test: Inhibition of human CYP1A2 expressed in baculovirus-infected insect cells at 10 uM using Luciferin-1A2 as substrate in presence of NADPH by P450-Glo luminescence assay relative to control; type: ADME; details: probe Luciferin-1A2
T1 sequence (P05177 whole entry): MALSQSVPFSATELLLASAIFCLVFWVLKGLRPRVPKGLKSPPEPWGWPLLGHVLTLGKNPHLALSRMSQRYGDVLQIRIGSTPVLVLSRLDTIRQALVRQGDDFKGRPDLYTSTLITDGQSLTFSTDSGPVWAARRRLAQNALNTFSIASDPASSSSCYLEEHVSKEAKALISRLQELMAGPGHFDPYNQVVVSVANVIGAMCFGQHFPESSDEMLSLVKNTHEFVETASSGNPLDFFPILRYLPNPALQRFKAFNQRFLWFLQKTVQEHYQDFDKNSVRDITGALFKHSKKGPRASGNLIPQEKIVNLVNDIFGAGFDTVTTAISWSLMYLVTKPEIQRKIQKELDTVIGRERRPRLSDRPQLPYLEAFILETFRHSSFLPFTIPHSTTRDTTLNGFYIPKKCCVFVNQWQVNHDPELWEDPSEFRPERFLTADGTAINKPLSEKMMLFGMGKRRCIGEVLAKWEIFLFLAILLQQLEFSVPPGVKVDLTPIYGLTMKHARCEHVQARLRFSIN
Outline: (§3)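 CYP enzymes as microsomal preparations from baculovirus-infected insect cells, run on the P450-Glo luminogenic substrate platform. A fall in light output indicates inhibition.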

[5] = Cytotoxicity against human A549 cells assessed as cell growth at 10 uM by Cell titer-Glo assay relative to control; type: cell-based; details: read-out: Activity
Outline: (§4)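 A549 and WI-38 cells grown in DMEM with 10% v/v FCS, streptomycin 100 µg/ml and penicillin G 100 U/ml. Cell number read as cellular ATP by CellTiter-Glo luminescence. Growth 60–100% scored non-cytotoxic, 0–60% cytostatic, below 0 cytotoxic.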

[6] = Cytotoxicity against human THP1 cells by MTT assay; type: cell-based; details: THP-1 cells
Outline: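 THP-1 cells differentiated to macrophages with PMA, viability read by colorimetric MTT. CC50 and NOAEL are the arithmetic mean of at least two independent determinations, each run in triplicate.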

[7] = biological target: CYP2C19 (Homo sapiens, UniProt P33261); test: Inhibition of human CYP2C19 expressed in baculovirus-infected insect cells at 10 uM using Luciferin-H EGE as substrate in presence of NADPH by P450-Glo luminescence assay relative to control; type: ADME; details: probe Luciferin-H EGE; outline: as §3
[8] = system: Trypanosoma cruzi; test: Anti-parasitic activity against Trypanosoma cruzi Y promastigotes infected in HG39 cells by qPCR analysis; type: functional, cell-based; details: in the assay text read “trypomastigotes” for “promastigotes”
Outline: (§5)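 Confluent HG39 cells (3 x 10^6 per well) infected at a 1:1 ratio with blood-derived T. cruzi Y strain trypomastigotes. Growth inhibition was read as parasite gDNA by TaqMan probe-based quantitative real-time PCR.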

[9] = system: Trypanosoma brucei brucei; test: Anti-parasitic activity against bloodstream form of Trypanosoma brucei brucei Lister 427 at 10 uM after 72 hrs by resazurin-based assay relative to control; type: functional; details: Lister 427, 72 h; outline: as §2
[10] = biological target: Aurora kinase B (Homo sapiens, UniProt Q96GD4); test: Inhibition of N-terminal-GST-tagged recombinant full length human Aurora B expressed in baculovirus infected Sf9 cells at 10 uM using native Swine Myelin Basic Protein as substrate measured after 60 mins by ADP-Glo assay relative to control; details: probe native Swine Myelin Basic Protein
Outline: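 Aurora B kinase activity measured by ADP-Glo, which detects ADP formed through a coupled luciferase luminescence read-out.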

[11] = Selectivity index, ratio of CC50 for human THP1 cells to EC50 for anti-parasitic activity against bloodstream form of Trypanosoma brucei brucei Lister 427; type: toxicity; details: THP-1 cells, read-out: Ratio CC50/EC50
Outline: (§6)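 SI = CC50 in PMA-differentiated THP-1 macrophages (MTT) divided by the antiparasitic EC50.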

[12] = biological target: CYP2C9 (Homo sapiens, UniProt P11712); test: Inhibition of human CYP2C9 expressed in baculovirus-infected insect cells at 10 uM using Luciferin-H as substrate in presence of NADPH by P450-Glo luminescence assay relative to control; details: probe Luciferin-H
[13] = biological target: CYP2D6 (Homo sapiens, UniProt P10635); test: Inhibition of human CYP2D6 expressed in baculovirus-infected insect cells at 10 uM using Luciferin-ME EGE as substrate in presence of NADPH by P450-Glo luminescence assay relative to control; type: ADME; details: probe Luciferin-ME EGE; outline: as §3
[14] = Cytotoxicity against human […] cells assessed as cell growth at 10 uM by Cell titer-Glo assay relative to control; type: cell-based; details: WI-38 cells, read-out: Activity; outline: as §4
[15] = system: Trypanosoma cruzi; test: Anti-parasitic activity against Trypanosoma cruzi Y promastigotes infected in HG39 cells at 10 uM by qPCR analysis relative to control; type: functional, cell-based; details: in the assay text read “trypomastigotes” for “promastigotes”; outline: as §5
[16] = biological target: CYP3A4 (Homo sapiens, UniProt P08684); test: Inhibition of human CYP3A4 expressed in baculovirus-infected insect cells at 10 uM using Luciferin-PFBE as substrate in presence of NADPH by P450-Glo luminescence assay relative to control; type: ADME; details: probe Luciferin-PFBE
[17] = Lipophilicity, log P of the compound; type: physicochemical; details: octanol/water
[18] = system: 786-0; test: Mitochondrial toxicity in human 786-O cells at 10 uM by mitotracker red chloromethyl-Xrosamine staining based-uptake method relative to control; type: cell-based; details: 786-0, 10 µM
Outline: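 786-O renal carcinoma cells kept in RPMI-1640 with 2 mM glutamine, 10% v/v FCS, streptomycin 100 µg/ml and penicillin G 100 U/ml. Mitochondrial toxicity monitored by MitoTracker Red CMXRos uptake with high-content imaging.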

[19] = system: Leishmania infantum; test: Anti-parasitic activity against Leishmania infantum amastigotes infected in human THP1 cells after 5 days by Giemsa staining based assay; type: functional, cell-based; details: THP-1, 120 h; outline: as §1
[20] = Selectivity index, ratio of CC50 for human THP1 cells to EC50 for anti-parasitic activity against Leishmania infantum amastigotes infected in human THP1 cells; type: toxicity, cell-based; details: THP-1 cells, read-out: Ratio CC50/EC50; outline: as §6
[21] = system: Trypanosoma brucei; test: Anti-parasitic activity against Trypanosoma brucei 427; type: functional
[22] = biological target: Cytochrome P450 2C19 (Homo sapiens, UniProt P33261); test: Inhibition of human CYP2C19 expressed in baculovirus-infected insect cells using Luciferin-H EGE as substrate in presence of NADPH by P450-Glo luminescence assay; type: ADME; outline: as §3
[23] = biological target: Cytochrome P450 2D6 (Homo sapiens, UniProt P10635); test: Inhibition of human CYP2D6 expressed in baculovirus-infected insect cells using Luciferin-ME EGE as substrate in presence of NADPH by P450-Glo luminescence assay; type: ADME; outline: as §3
[24] = Cytotoxicity against human A549 cells assessed as cell growth by Cell titer-Glo assay; type: cell-based; outline: as §4
[25] = biological target: T2, Cytochrome P450 1A2 (Homo sapiens, UniProt P05177); test: Inhibition of human CYP1A2 expressed in baculovirus-infected insect cells using Luciferin-1A2 as substrate in presence of NADPH by P450-Glo luminescence assay; type: ADME; outline: as §3
T2 sequence (P05177 whole entry): T1 sequence (P05177 whole entry)

CYP2C19, sequence (P33261 whole entry): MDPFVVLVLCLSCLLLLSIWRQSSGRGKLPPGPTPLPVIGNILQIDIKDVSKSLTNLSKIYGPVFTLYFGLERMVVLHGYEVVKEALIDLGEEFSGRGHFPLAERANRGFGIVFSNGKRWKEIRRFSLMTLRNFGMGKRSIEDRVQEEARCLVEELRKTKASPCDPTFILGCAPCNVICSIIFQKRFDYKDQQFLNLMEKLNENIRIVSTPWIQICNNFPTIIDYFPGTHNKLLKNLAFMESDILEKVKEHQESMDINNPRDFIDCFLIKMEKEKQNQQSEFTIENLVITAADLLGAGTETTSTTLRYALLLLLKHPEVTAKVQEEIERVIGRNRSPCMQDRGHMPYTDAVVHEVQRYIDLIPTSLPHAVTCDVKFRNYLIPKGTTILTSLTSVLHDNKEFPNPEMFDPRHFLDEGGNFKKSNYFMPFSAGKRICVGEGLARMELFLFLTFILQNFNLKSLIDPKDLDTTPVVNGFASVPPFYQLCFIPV
CYP2D6, sequence (P10635 whole entry): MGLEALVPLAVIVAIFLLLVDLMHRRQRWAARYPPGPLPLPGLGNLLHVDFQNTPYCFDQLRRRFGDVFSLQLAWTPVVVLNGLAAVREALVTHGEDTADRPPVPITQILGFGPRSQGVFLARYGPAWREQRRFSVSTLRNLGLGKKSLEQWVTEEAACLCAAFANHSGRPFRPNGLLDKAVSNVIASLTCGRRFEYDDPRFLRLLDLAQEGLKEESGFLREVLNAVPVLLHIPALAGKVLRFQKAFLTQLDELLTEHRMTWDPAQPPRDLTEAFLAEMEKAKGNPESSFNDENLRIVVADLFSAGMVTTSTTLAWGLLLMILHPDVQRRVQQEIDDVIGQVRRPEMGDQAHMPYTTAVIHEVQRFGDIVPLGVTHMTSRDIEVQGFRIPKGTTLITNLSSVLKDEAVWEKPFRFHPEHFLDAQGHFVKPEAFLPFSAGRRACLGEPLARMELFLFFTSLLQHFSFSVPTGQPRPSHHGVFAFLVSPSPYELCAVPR
CYP2C9, sequence (P11712 whole entry): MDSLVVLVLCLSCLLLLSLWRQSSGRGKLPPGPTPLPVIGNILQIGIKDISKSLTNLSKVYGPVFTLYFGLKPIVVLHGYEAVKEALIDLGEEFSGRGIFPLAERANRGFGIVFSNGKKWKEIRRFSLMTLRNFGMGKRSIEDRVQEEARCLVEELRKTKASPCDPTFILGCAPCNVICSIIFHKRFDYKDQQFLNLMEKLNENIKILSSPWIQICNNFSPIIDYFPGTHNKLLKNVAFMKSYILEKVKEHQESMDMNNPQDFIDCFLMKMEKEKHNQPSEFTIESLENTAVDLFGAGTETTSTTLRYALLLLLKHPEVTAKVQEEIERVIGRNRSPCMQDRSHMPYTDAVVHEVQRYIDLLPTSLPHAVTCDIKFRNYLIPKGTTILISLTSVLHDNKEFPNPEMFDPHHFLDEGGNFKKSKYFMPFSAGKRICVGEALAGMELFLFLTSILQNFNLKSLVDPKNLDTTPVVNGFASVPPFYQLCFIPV
CYP3A4, sequence (P08684 whole entry): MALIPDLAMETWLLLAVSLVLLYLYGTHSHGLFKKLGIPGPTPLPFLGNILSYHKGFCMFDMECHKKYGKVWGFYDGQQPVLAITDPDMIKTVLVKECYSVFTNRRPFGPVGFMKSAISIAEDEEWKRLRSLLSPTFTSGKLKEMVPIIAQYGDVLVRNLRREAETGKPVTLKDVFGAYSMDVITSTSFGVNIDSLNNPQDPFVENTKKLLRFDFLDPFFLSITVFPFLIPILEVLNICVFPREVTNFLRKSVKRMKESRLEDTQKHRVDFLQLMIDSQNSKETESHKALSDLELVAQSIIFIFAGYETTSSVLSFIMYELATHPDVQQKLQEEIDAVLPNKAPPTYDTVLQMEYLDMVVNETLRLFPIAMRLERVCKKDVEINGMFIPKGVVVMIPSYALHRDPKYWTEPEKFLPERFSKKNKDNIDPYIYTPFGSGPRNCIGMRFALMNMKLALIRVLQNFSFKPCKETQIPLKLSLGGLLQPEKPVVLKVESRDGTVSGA
Aurora kinase B, sequence (Q96GD4 whole entry): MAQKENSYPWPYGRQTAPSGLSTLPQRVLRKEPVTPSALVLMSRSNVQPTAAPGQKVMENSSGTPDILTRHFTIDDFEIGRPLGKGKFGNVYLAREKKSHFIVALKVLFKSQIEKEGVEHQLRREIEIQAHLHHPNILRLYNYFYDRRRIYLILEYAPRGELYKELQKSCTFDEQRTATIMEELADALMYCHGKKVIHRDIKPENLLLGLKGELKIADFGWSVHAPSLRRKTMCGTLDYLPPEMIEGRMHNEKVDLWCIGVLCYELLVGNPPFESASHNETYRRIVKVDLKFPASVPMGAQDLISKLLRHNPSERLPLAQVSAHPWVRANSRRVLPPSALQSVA
hERG (KCNH2), sequence (Q12809 whole entry): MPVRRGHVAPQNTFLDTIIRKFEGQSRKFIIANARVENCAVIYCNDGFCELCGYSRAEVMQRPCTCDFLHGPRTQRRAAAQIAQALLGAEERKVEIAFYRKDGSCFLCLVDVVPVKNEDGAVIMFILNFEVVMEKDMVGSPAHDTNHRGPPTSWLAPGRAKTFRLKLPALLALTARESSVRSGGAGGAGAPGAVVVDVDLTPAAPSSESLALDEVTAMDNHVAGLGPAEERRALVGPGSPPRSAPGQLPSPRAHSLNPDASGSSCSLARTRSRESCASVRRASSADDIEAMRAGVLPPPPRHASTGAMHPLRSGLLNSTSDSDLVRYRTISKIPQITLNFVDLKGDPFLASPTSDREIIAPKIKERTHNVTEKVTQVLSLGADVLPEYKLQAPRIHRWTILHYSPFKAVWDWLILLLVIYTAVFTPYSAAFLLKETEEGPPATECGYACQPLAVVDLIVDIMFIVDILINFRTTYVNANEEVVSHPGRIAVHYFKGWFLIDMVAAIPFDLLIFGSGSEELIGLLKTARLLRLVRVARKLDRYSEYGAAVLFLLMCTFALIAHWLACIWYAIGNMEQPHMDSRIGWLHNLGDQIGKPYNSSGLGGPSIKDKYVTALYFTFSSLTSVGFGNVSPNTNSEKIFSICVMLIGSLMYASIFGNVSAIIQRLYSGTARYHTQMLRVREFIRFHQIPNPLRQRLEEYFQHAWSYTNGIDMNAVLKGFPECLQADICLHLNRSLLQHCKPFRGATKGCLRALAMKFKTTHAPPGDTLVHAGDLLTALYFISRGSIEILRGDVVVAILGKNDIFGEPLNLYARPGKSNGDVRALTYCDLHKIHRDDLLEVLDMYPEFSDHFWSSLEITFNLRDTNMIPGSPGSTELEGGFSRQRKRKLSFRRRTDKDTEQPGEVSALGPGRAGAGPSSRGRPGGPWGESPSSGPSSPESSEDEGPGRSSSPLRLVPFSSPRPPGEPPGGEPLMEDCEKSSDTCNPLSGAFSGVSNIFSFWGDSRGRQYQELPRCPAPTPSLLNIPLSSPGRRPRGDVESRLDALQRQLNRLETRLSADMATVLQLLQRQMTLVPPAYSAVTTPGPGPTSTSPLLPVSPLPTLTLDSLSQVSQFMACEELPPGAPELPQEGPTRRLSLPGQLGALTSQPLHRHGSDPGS
Cytochrome P450 2C19, sequence (P33261 whole entry): as the sequence (P33261 whole entry) above
Cytochrome P450 2D6, sequence (P10635 whole entry): as the sequence (P10635 whole entry) above

Structure (SMILES) | inhibition at 50 µM [1] [%] | EC50 [2] [µM] | inhibition at 10 µM [3] [%] | inhibition at 10 µM [4] [%] | viability at 10 µM [5] [%] | CC50 [6] [µM] | inhibition at 10 µM [7] [%] | EC50 [8] [µM] | inhibition at 10 µM [9] [%] | inhibition at 1 h, 10 µM [10] [%] | selectivity ratio [11] | inhibition at 10 µM [12] [%] | inhibition at 10 µM [13] [%] | viability at 10 µM [14] [%] | inhibition at 10 µM [15] [%] | inhibition at 10 µM [16] [%] | logP [17] | Activity [18] [%] | EC50 [19] [µM] | selectivity ratio [20] | further results
COc1cccc(/C=C/C(=O)c2ccc(OC)cc2O)c1 | 21 | 3.4 | 13.6 | 75.4 | 110 | > 25 | 63.5 | < 10 | 100 | -10.6 | ≥ 7 | 47.4 | 58 | 63 | 74 | -8.3 | 3.86 | -2.9 | – | – | –
COc1ccc(C(=O)/C=C/c2cc(OC)c(OC)c(OC)c2)c(O)c1 | 71 | – | 34.7 | 1.2 | 127 | > 100 | 67.5 | < 10 | – | -23.6 | – | 57.6 | 65.1 | 78.1 | 60 | -10 | 3.49 | 1.1 | 30.6 | > 1.6 | –
COc1ccc(C(=O)/C=C/c2ccc(OC)c(OC)c2)c(O)c1 | 10 | – | 3.5 | 36.2 | 98.8 | > 100 | 50 | < 10 | 10 | -10.4 | – | 10.7 | 92.7 | 128 | 48 | 2.4 | 3.53 | -5.8 | – | – | –
COc1ccc(O)c(C(=O)/C=C/c2cc(OC)c(OC)c(OC)c2)c1 | 43 | 4.4 | 9.5 | 13.3 | 108 | > 25 | 84.6 | – | 100 | -8.1 | ≥ 6 | 60.9 | 88.3 | 73.9 | 1 | -3.1 | 3.47 | -6.4 | 42.4 | > 1 | –
COc1ccc(O)c(C(=O)/C=C/c2c(OC)cccc2OC)c1 | – | 2.1 | -7.1 | 41.7 | 103 | > 25 | 61.1 | < 10 | 86 | 104 | ≥ 12 | 36.9 | 11.7 | 14.6 | 52 | 15.3 | 3.52 | 14.6 | – | – | –
COc1cc(O)c(C(=O)/C=C/c2cc(OC)c(OC)c(OC)c2)cc1OC | 88 | 7.4 | 7.1 | -3.1 | 115 | > 25 | 75.7 | – | 91 | -4.2 | ≥ 3 | 27 | -24.9 | 88.5 | 0 | 18.7 | 3.5 | 10 | 22.2 | > 2 | –
COc1cc(O)c(C(=O)/C=C/c2ccccc2)c(OC)c1 [FLAVOKAWAIN B] | – | – | – | – | – | – | – | – | – | – | – | – | – | – | – | – | 3.9 | – | – | – | EC50 [21]: 6.2 µM
N=C(N)c1ccc(OCCCCCOc2ccc(C(=N)N)cc2)cc1 [PENTAMIDINE] | – | 0.00155 | – | – | – | – | – | – | – | – | – | – | – | – | – | – | – | – | – | – | IC50 [22]: > 100 µM; IC50 [23]: 24.8 µM; GI50 [24]: > 100 µM; IC50 [25]: > 100 µM
